Measured values published in ChEMBL document CHEMBL4138200, “Amino acid and peptide prodrugs of diphenylpropanones positive allosteric modulators of α7 nicotinic receptors with analgesic activity” (Eur J Med Chem, 2018).
≈ marks a conversion by molar mass, not a printed value. Calls of active or inactive are those of the source.

Tests used:
[1] = test system: Rattus norvegicus; assay: Analgesic activity in CFA-induced paw inflammation Wistar rat model assessed as increase in paw withdrawal latency at 10 mg/kg, iv administered at 24 hrs post CFA injection measured at 1 hr post compound administration; format: functional, organism-based
Procedure, shortened: (§1)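 Male Wistar rats (250–300 g). CFA emulsion (1:1 oil/saline, 0.5 mg/ml, 50 μl) was injected intraplantar into the hind paw. 24 h later, compound was dissolved in DMSO, diluted in 0.9% saline (final DMSO 2,5%) and given iv at 10 mg/kg in 0,5 ml. Paw withdrawal latency was measured on a dynamic plantar aesthesiometer (ramp 2.5 g/s, 50 g cutoff), as the mean of three readings per time point, for up to 4 h; n ≥ 6 rats/group, two-way ANOVA with Bonferroni.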

[2] = biological target: Neuronal acetylcholine receptor subunit alpha-7 (Homo sapiens) (UniProt P36544); assay: Positive allosteric modulation of human alpha7 nAChR expressed in Xenopus laevis oocytes assessed as acetyl choline-evoked currents at 10 uM at -80 mV holding potential prtreated for 2 mins followed by co-treatment with acetyl choline by electrophysiology method relative to acetyl choline; format: cell-based
Sequence of Neuronal acetylcholine receptor subunit alpha-7 (Homo sapiens) (P36544 whole entry): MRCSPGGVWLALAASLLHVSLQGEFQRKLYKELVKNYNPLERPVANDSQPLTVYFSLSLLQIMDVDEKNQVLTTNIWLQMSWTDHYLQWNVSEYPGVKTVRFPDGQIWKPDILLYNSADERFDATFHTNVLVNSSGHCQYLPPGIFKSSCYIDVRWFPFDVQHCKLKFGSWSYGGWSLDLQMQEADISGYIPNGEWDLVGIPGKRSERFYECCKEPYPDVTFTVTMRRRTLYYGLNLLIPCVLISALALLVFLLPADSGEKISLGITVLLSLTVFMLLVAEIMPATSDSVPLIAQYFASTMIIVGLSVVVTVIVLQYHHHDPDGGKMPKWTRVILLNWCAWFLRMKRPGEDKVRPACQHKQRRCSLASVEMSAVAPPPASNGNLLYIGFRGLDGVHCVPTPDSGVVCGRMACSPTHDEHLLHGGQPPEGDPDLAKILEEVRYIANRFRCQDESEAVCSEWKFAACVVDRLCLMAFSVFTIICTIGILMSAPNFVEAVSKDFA
Procedure, shortened: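 Defolliculated Xenopus laevis oocytes were injected with 5 ng α7 cRNA and recorded 2–3 days later at 22°C, -80 mV. Compound (10 μM) was bath-preapplied for 2 min, then co-applied with 200 μM ACh by fast pipette application for 0.6 s. Peak current is expressed relative to the ACh-alone control (100%).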

[3] = Aqueous solubility of the compound in PBS buffer; format: physicochemical
[4] = test system: Rattus norvegicus; assay: Analgesic activity in CFA-induced paw inflammation Wistar rat model assessed as increase in paw withdrawal latency at 10 mg/kg, iv administered at 24 hrs post CFA injection measured at 30 mins post compound administration; format: functional, organism-based; procedure, shortened: as §1
[5] = Permeability across apical to basolateral side in human Caco2 cells; format: ADME, cell-based; details: Caco-2, read-out: permeability

Row | Activity [2] | Structure (SMILES) | further results
1 | 14.7% | Br.CC(C)C(N)C(=O)NC(C(=O)Oc1ccc(CCC(=O)c2cc(O)ccc2O)cc1)C(C)C (stereo in doubt) | Activity [1]: inactive; solubility ([3]; buffer): Soluble; Activity [4]: Active
2 | 24.7% | CC(C)C(N)C(=O)N1CCC[C@H]1C(=O)NC(C(=O)Oc1ccc(CCC(=O)c2cc(O)ccc2O)cc1)C(C)C (stereo in doubt) | Activity [1]: Active
3 | 26.7% | CC(C)C(N)C(=O)NC(C(=O)Oc1ccc(CCC(=O)c2cc(O)ccc2O)c(O)c1)C(C)C (stereo in doubt) | –
4 | 25.3% | Br.CC(C)C(N)C(=O)N1CCC[C@H]1C(=O)NC(C(=O)Oc1ccc(CCC(=O)c2cc(O)ccc2O)c(O)c1)C(C)C (stereo in doubt) | solubility ([3]; buffer): Soluble

More lines, now with the values behind:

Row | Structure (SMILES) | Activity [2] | further results
5 | O=C(CCc1ccc(O)cc1)c1cc(O)ccc1O | 666% | Papp A→B [5]: 33.5 ×10⁻⁶ cm/s; solubility ([3]; PBS buffer, read-out: solubility): 160 µM (≈ 41.3 µg/mL)
6 | CC(C)C(N)C(=O)NC(C(=O)Oc1ccc(/C=C/C(=O)c2cc(O)ccc2O)c(O)c1)C(C)C (stereo in doubt) | 24.5% | –
7 | O=C(CCc1ccc(O)cc1O)c1cc(O)ccc1O | 989% | –
